{"data": "Measured values from different studies", "target": "Serine/threonine-protein kinase PAK 1 (PAK1, Homo sapiens, UniProt Q13153)", "note": "Each line is one published result; the experiments were not run side by side."}
{"SMILES": "FC(F)(F)c1ccc2c(c1)nc(-c1cccnc1)n2C1CC1", "assay": "cell-free assay, competition with immobilised ligand", "setting": "1 µM", "remaining binding [%]": 100}
{"SMILES": "N[C@H]1CCN(c2nccc(-c3cnn4ncccc34)n2)C1", "assay": "binding", "setting": "1 µM", "remaining binding [%]": 100}
{"SMILES": "N#Cc1ccccc1CSc1nnc2c(n1)[nH]c1ccccc12", "assay": "binding, competition with immobilised ligand", "setting": "10 µM", "remaining binding [%]": 80}
{"SMILES": "O=C(c1ccc(Nc2nccc(-c3cc4ccccc4s3)n2)cc1)N1CCC(N2CCCC2)CC1", "assay": "binding, competition with immobilised ligand", "setting": "1 µM", "remaining binding [%]": 80}
{"SMILES": "O=C(Nc1c[nH]nc1C(=O)NC1CCNCC1)c1cc(F)cc(F)c1", "assay": "binding, competition with immobilised ligand", "setting": "1 µM", "remaining binding [%]": 100}
{"SMILES": "C[C@@H]1CN(c2ccc3ncc(-c4ccc5[nH]nc(C6CC6)c5c4)n3n2)C[C@H](C)O1", "assay": "binding, competition with immobilised ligand", "setting": "50 nM", "remaining binding [%]": 100}
{"SMILES": "CN(C)c1nccc(-c2cnc3ncccn23)n1", "assay": "binding", "setting": "1 µM", "remaining binding [%]": 91}
{"SMILES": "O=C(NCCCN1CCOCC1)c1ccc(Nc2ncc(Cl)c(-c3ccc(Cl)s3)n2)cc1", "assay": "binding, competition with immobilised ligand", "setting": "1 µM", "remaining binding [%]": 98}
{"SMILES": "CS(=O)(=O)c1cc(C2(NC(=O)c3cncc4c3cnn4-c3ccc(F)cc3)CC2)ccn1", "assay": "cell-free assay, competition with immobilised ligand", "setting": "1 µM", "remaining binding [%]": 100}
{"SMILES": "Nc1ncc2c(n1)-c1c([nH]c3ccc(C#CC4CC4)cc13)CCCC2", "assay": "binding, competition with immobilised ligand", "setting": "1 µM", "remaining binding [%]": 83}
{"SMILES": "CN(c1nccc(-c2cnn3ncccc23)n1)C1CC1", "assay": "binding", "setting": "1 µM", "remaining binding [%]": 100}
{"SMILES": "COc1ncc2cc3ccccc3nc2c1C#N", "assay": "cell-free assay, competition with immobilised ligand", "setting": "5 µM", "remaining binding [%]": 97}
{"SMILES": "Cc1cc(C)c(-n2ccn3nc(-c4cccnc4)cc23)cc1NC(=O)c1cc(C#N)cc(S(F)(F)(F)(F)F)c1", "assay": "cell-free assay, competition with immobilised ligand", "setting": "0.1 µM", "remaining binding [%]": 82.2}
{"SMILES": "CN(C)c1nccc(-c2cnn3ncccc23)n1", "assay": "binding", "setting": "1 µM", "remaining binding [%]": 100}
{"SMILES": "O=C(NCCCN1CCOCC1)c1ccc(Nc2nccc(-c3cc4ccccc4s3)n2)cc1", "assay": "binding, competition with immobilised ligand", "setting": "1 µM", "remaining binding [%]": 84}
{"SMILES": "CN(C)c1ncc(F)c(-c2cnn3ncccc23)n1", "assay": "binding", "setting": "1 µM", "remaining binding [%]": 87}
{"SMILES": "CO[C@@H](C)c1c(Nc2ccc([C@H](N(C)C(=O)C3CCS(=O)(=O)CC3)C(F)(F)F)cc2)cnc2cc(Cl)nn12", "assay": "cell-free assay, competition with immobilised ligand", "setting": "1 µM", "remaining binding [%]": 74}
{"SMILES": "C[C@@H]1CCN(c2nccc(-c3cnn4ncccc34)n2)C1", "assay": "binding", "setting": "1 µM", "remaining binding [%]": 100}
{"SMILES": "Cc1nc(C2CCN(C(=O)c3ccc(OC(F)(F)F)cc3N)CC2)c2ncc(N3CCN(C)CC3)cc2n1", "assay": "cell-free assay, competition with immobilised ligand", "setting": "1 µM", "remaining binding [%]": 100}
{"SMILES": "CNC(=O)[C@@H]1CC[C@@H](n2c(-c3ccc4cnccc4c3)nc3ccc(C(=O)NCc4cccc(C(N)=O)c4)cc32)C1", "assay": "binding, competition with immobilised ligand", "setting": "1 µM", "remaining binding [%]": 100}
{"SMILES": "CN(C)C(=O)Cn1cc(-c2nc(C3(c4ccc(-c5cnc(N)nc5)cc4)CC3)no2)cn1", "assay": "cell-free assay, competition with immobilised ligand", "setting": "1 µM", "remaining binding [%]": 100}
{"SMILES": "F[C@@H]1CCN(c2nccc(-c3cnn4ncccc34)n2)C1", "assay": "binding", "setting": "1 µM", "remaining binding [%]": 100}
{"SMILES": "CO[C@H]1CC[C@H](CNc2ccc(S(=O)(=O)NC(=O)c3ccc(N4CCN(CC5=C(c6ccc(Cl)cc6)CC(C)(C)CC5)CC4)cc3Oc3cnc4[nH]ccc4c3)cc2[N+](=O)[O-])CC1", "assay": "cell-free assay, competition with immobilised ligand", "setting": "1 µM", "remaining binding [%]": 78}
{"SMILES": "COc1cnc(Nc2cccc(S(N)(=O)=O)c2)nc1N1CCN(c2ccccc2)C(=O)C1", "assay": "binding, competition with immobilised ligand", "setting": "1 µM", "remaining binding [%]": 100}
